{"source": "paper PMC3680370", "about": "(Journal of medicinal chemistry, 2012)", "key": {"[1]": {"test_system": "primary cortical cultures", "type": "cell-based, rat", "details": "drug 50 μM; for effect of GABAA blockade by picrotoxin on neuroprotection: picrotoxin 100 μM added 1 h before glutamate 100 μM, MTT at 24 h", "in_short": "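Cortical neurons from E17 Sprague Dawley rat embryos, plated at 3×10^5 cells/cm2 on poly-L-lysine and switched to serum-free neurobasal/B27 at 24 h, were used at 10–11 DIV. Picrotoxin 100 μM was given 1 h before glutamate 100 μM, or omitted in a parallel run. Test compound or muscimol (50 μM final) followed 1 h after glutamate. MTT survival at 24 h was normalised to vehicle controls; mean ± SEM, n=6.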"}, "[2]": {"assay": "Stability of NO-chimera in neutral phosphate buffer", "type": "physicochemical", "details": "for stability in phosphate buffer: phosphate buffer 100 mM, pH 7.4, room temperature, HPLC-UV or LC-MS", "in_short": "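NO-chimeras were incubated in 100 mM phosphate buffer, pH 7.4, at room temperature in the HPLC autosampler. Aliquots were injected repeatedly, at intervals set by each compound's stability (about 7 or 67 min). Analysis used reverse-phase C18 HPLC with UV at 254 nm and a water/methanol vs acetonitrile gradient with 0.1% formic acid. Percent remaining was the parent:internal-standard peak-area ratio over the time-zero value.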"}, "[3]": {"test_system": "rat primary cortical neurons", "assay": "NMDA induced cytotoxicity in primary neurons", "type": "cell-based", "details": "NMDA 100 μM; compounds 50 μM"}, "[4]": {"test_system": "SH-SY5Y cell cultures", "assay": "Excitotoxic insults", "type": "cell-based, human", "details": "excitotoxic insults including glutamate, NMDA, OGD; data not shown"}, "[5]": {"test_system": "primary cortical cultured neurons", "assay": "Transient OGD followed by reoxygenation in primary neuronal cultures", "type": "cell-based, rat", "details": "for neuroprotection against OGD: primary neurons, 50 μM", "in_short": "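Cortical neurons came from E17 Sprague Dawley rat embryos. They were plated at 3×10^5 cells/cm2 on poly-L-lysine, then kept in serum-free neurobasal/B27 medium. On day 8–10, cultures had 2 h OGD at 37°C (95% N2/5% CO2) in deoxygenated, glucose-free HEPES-buffered salt solution, pH 7.4. They then had 24 h normoxic reoxygenation in fresh medium. Test compound (50 μM) was present throughout. Viability was read by MTT, death by LDH.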"}, "[6]": {"assay": "Brain bioavailability by LC-MS/MS", "type": "in vivo", "details": "mice, 20 min after i.p. administration; for MZ metabolite in the brain after NO-chimera administration: metabolite 22a from 32a, 26 from 28", "in_short": "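Male C57BL/6 mice (8–10 weeks, 20–25 g) got one i.p. dose of 4.5 μmol/kg, equimolar with the parent methylthiazole, at 0.1 ml/25 g; four mice per drug. Brains were taken 20 min post-dose and extracted with cold acetonitrile/MeOH (1:1) plus internal standard. After homogenising, 4°C centrifugation and re-extraction, extracts were cleared at −20°C and dried under N2. Analytes were measured by C18 HPLC (formic acid gradient).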"}, "[7]": {"test_system": "rats with cognitive deficits in the cholinergic systems of the basal forebrain", "details": "cited from earlier work"}, "[8]": {"test_system": "rabbits", "details": "cited from earlier work"}}, "data": [{"molecule": "Cc1ncsc1C(CO)n1cc(-c2cccnc2)nn1", "note": "(stereo not drawn) [compound 26, [1-[β-(4-Methyl-5-thiazolyl)ethanol]-4-(3-pyridinyl)]-1H-1,2,3-triazole]", "values": [{"measurement": "effect of GABAA blockade by picrotoxin on neuroprotection", "setting": "[1]", "result": "intermediate neuroprotective mechanisms"}]}, {"molecule": "Cc1ncsc1C(OCCOCCO[N+](=O)[O-])c1ccccc1", "note": "(centres unmarked) [compound 40, 1-nitrooxy-2-[2-[(4-methyl-5-thiazolyl)phenylmethoxy]ethoxy]ethane]", "values": [{"measurement": "stability in phosphate buffer", "setting": "[2]", "result": "stability over 5 days at room temperature"}]}, {"molecule": "Cc1ncsc1C(NC(=O)OCCCCO[N+](=O)[O-])c1ccccc1", "note": "(centres unmarked) [compound 43, N-[(4-Methyl-5-thiazolyl)phenylmethyl]-[4-(nitrooxy)butyl] carbamate]", "values": [{"measurement": "stability in phosphate buffer", "setting": "[2]", "result": "stable"}]}, {"molecule": "Cc1ncsc1C(OCCOCCO)c1ccccc1", "note": "(centres unmarked) [compound 41, [2-[(4-methyl-5-thiazolyl)phenylmethoxy]ethoxy]ethanol]", "values": [{"measurement": "effect of GABAA blockade by picrotoxin on neuroprotection", "setting": "[1]", "result": "intermediate neuroprotective mechanisms"}]}, {"molecule": "Cc1ncsc1CCCl", "note": "[CMZ, clomethiazole, reference compound]", "values": [{"measurement": "neuroprotection against NMDA induced cytotoxicity", "setting": "[3]", "result": "inhibited reproducibly"}, {"measurement": "neuroprotection in SH-SY5Y cells", "setting": "[4]", "result": "did not produce robust and reproducible neuroprotection"}]}, {"molecule": "Cc1ncsc1C(c1ccccc1)n1cc(-c2cncc(O)c2)nn1", "note": "(centres unmarked) [compound 16, 5-[1-[(4-Methyl-5-thiazolyl)phenylmethyl]-1H-1,2,3-triazol-4-yl]-3-pyridinol]", "values": [{"measurement": "neuroprotection against OGD", "setting": "[5]", "result": "retained neuroprotective efficacy comparable to CMZ"}]}, {"molecule": "Cc1ncsc1C(c1ccccc1)n1cc(-c2cccnc2)nn1", "note": "(centres unmarked) [5d, 3-[1-[(4-methyl-5-thiazolyl)phenylmethyl]-1H-1,2,3-triazol-4-yl]pyridine]", "values": [{"measurement": "neuroprotection against OGD", "setting": "[5]", "result": "excellent neuroprotectant"}, {"measurement": "neuroprotection against NMDA induced cytotoxicity", "setting": "[3]", "result": "excellent neuroprotectant"}]}, {"molecule": "Cc1ncsc1C(CO)c1ccccc1", "note": "(stereo not drawn) [22a, β-phenyl-4-methyl-5-thiazoleethanol]", "values": [{"measurement": "effect of GABAA blockade by picrotoxin on neuroprotection", "setting": "[1]", "result": "mirrored that by muscimol"}]}, {"molecule": "Cc1ncsc1C(CO[N+](=O)[O-])n1nncc1-c1cccnc1", "note": "(stereo not drawn) [compound 29, β-(4-methyl-5-thiazolyl)-[5-(3-pyridinyl)-1H-1,2,3-Triazole-1-ethane]-1-nitrate]", "values": [{"measurement": "stability in phosphate buffer", "setting": "[2]", "result": "stability over 5 days at room temperature"}]}, {"molecule": "Cc1ncsc1C(CO[N+](=O)[O-])n1cc(-c2cccnc2)nn1", "note": "(stereo not drawn) [compound 28, β-(4-methyl-5-thiazolyl)-[4-(3-pyridinyl)-1H-1,2,3-Triazole-1-ethane]-1-nitrate]", "values": [{"measurement": "stability in phosphate buffer", "setting": "[2]", "result": "stability over 5 days at room temperature"}, {"measurement": "MZ metabolite in the brain after NO-chimera administration", "setting": "[6]", "result": "readily detected"}]}, {"molecule": "Cc1ncsc1C(CO[N+](=O)[O-])c1ccccc1", "note": "(stereo not drawn) [32a, β-phenyl-(4-methyl-5-thiazolyl)ethane-1-nitrate]", "values": [{"measurement": "brain bioavailability of NO-chimera", "setting": "[6]", "result": "good brain bioavailability"}, {"measurement": "MZ metabolite in the brain after NO-chimera administration", "setting": "[6]", "result": "observed in the brain"}]}, {"molecule": "Cc1ncsc1C(Cc1ccccc1)O[N+](=O)[O-]", "note": "(stereo not drawn) [compound 33, α-(Phenylmethyl)-(4-methyl-5-thiazolyl)methanenitrate]", "values": [{"measurement": "stability in phosphate buffer", "setting": "[2]", "result": "stability over 5 days at room temperature"}]}, {"molecule": "Cc1ncsc1C(OC(=O)C1(CO[N+](=O)[O-])CC1)c1ccccc1", "note": "(centres unmarked) [compound 36, [1-[(nitrooxy)methyl]cyclopropanecarboxyl]-[(4-methyl-5-thiazolyl)phenylmethyl] ester]", "values": [{"measurement": "half-life", "setting": "[2]; phosphate buffer, pH 7.4", "result": "~30", "unit": "min"}]}, {"molecule": "4-Butyl-1-[(4-methyl-5-thiazolyl)phenylmethyl]-1H-1,2,3-triazole [5a]", "values": [{"measurement": "% normalized to CMZ after OGD", "setting": "[5]; test compounds 50 μM during 2-hour OGD and 24-hour reoxygenation, MTT assay at 24 h normalized to vehicle (0% survival) and CMZ (100% survival), mean ± SEM (n=6)", "result": "26.8 ± 5.2", "unit": "%"}]}, {"molecule": "NCc1cc(O)no1", "note": "[muscimol, Muscimol, reference compound]", "values": [{"measurement": "neuroprotection against glutamate toxicity", "setting": "[1]; glutamate 100 μM, 24 h, MTT", "result": "effective neuroprotection"}, {"measurement": "effect of GABAA blockade by picrotoxin on neuroprotection", "setting": "[1]", "result": "lost and reversed"}]}, {"molecule": "Cc1ncsc1C(NC(=O)C1(CO[N+](=O)[O-])CC1)c1ccccc1", "note": "(centres unmarked) [compound 44, N-[(4-methyl-5-thiazolyl)phenylmethyl]-1-[(nitrooxy)methyl]cyclopropanecarboxamide]", "values": [{"measurement": "stability in phosphate buffer", "setting": "[2]", "result": "stable"}]}, {"molecule": "Cc1ncsc1CCO[N+](=O)[O-]", "note": "[compound 1]", "values": [{"measurement": "learning and memory", "setting": "[7]", "result": "significantly improved learning and memory"}]}, {"molecule": "Cc1ncsc1CCO", "note": "[HMZ, 5-(2-hydroxyethyl)-4-methylthiazole]", "values": [{"measurement": "anticonvulsant activity", "setting": "[8]", "result": "anticonvulsant agent"}]}]}
